# Reference: ChEMBL document CHEMBL3120159, “Discovery of 2-pyridone derivatives as potent HIV-1 NNRTIs using molecular hybridization based on crystallographic overlays” (Bioorg Med Chem, 2014)
# Legend:
# [1] = Selectivity index, ratio of CC50 for human MT4 cells to EC50 for HIV2 ROD; type: toxicity, cell-based; settings: read-out: Ratio CC50/EC50
# How it was run: (§1)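 Selectivity index is CC₅₀/EC₅₀. Both values come from the same MTT assay in MT-4 cells: mock-infected and virus-infected (100-300 CCID₅₀) wells were run in parallel and read at day 5.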
# [2] = Cytotoxicity against human MT4 cells after 5 days by MTT assay; type: cell-based
# How it was run: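 Exponentially growing MT-4 cells resuspended at 6 × 10⁵ cells/mL and exposed to serial five-fold compound dilutions in triplicate, mock-infected alongside infected wells. Viability read by MTT assay at day 5. CC₅₀ = concentration reducing mock-infected cell viability by 50%.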
# [3] = Selectivity index, ratio of CC50 for human MT4 cells to EC50 for HIV1 3B; type: toxicity, cell-based; settings: read-out: Ratio CC50/EC50; how it was run: as §1
# [4] = system: Human immunodeficiency virus 1; test: Antiviral activity against HIV1 3B harboring wild type reverse transcriptase infected in human MT4 cells assessed as protection against virus-induced cytopathic effect after 5 days by MTT assay; type: functional, organism-based; settings: Human immunodeficiency virus 1, 3B, MT4, 120 h
# How it was run: (§2)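 MT-4 cells, growing exponentially, were spun and resuspended at 6 × 10⁵ cells/mL. They were infected at the start together with compound, given as serial five-fold dilutions in triplicate wells, with mock-infected wells run in parallel. Viability was read by MTT after 5 days. EC₅₀ is the concentration giving 50% protection against viral cytopathic effect.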
# [5] = system: Human immunodeficiency virus 2; test: Antiviral activity against HIV2 ROD infected in human MT4 cells assessed as protection against virus-induced cytopathic effect after 5 days by MTT assay; type: functional, organism-based; settings: Human immunodeficiency virus 2, ISOLATE ROD, MT4, 120 h
# How it was run: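 MT-4 cells resuspended at 6 × 10⁵ cells/mL after centrifugation at 200 g for 5 min. HIV-2 (ROD) added at 100-300 CCID₅₀. Test compound given as serial five-fold dilutions, triplicate wells. Viability of infected cells measured spectrophotometrically by MTT after 5 days. EC₅₀ = concentration giving 50% protection against viral cytopathic effect.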
# [6] = Selectivity index, ratio of CC50 for human MT4 cells to EC50 for HIV1 RES056; type: toxicity, cell-based; settings: read-out: Ratio CC50/EC50; how it was run: as §1
# [7] = system: Human immunodeficiency virus 1; test: Antiviral activity against HIV1 RES056 harboring reverse transcriptase K103N/Y181C double mutant infected in human MT4 cells assessed as protection against virus-induced cytopathic effect after 5 days by MTT assay; type: functional, organism-based; settings: Human immunodeficiency virus 1, RES056, MT4, 120 h; how it was run: as §2
# [8] = system: Human immunodeficiency virus 1; test: Antiviral activity against HIV1 harboring reverse transcriptase K101N mutant infected in human MT4 cells; type: functional, organism-based; settings: Human immunodeficiency virus 1, MT4
# [9] = system: Human immunodeficiency virus 1; test: Antiviral activity against HIV1 harboring wild type reverse transcriptase infected in human MT4 cells; type: functional, organism-based; settings: Human immunodeficiency virus 1, MT4
# [10] = system: Human immunodeficiency virus 1; test: Antiviral activity against HIV1 harboring reverse transcriptase Y181C mutant infected in human MT4 cells; type: functional, organism-based; settings: Human immunodeficiency virus 1, MT4
# [11] = system: Human immunodeficiency virus 1; test: Antiviral activity against HIV1 harboring reverse transcriptase K101N/Y181C double mutant infected in human MT4 cells; type: functional, organism-based; settings: Human immunodeficiency virus 1, MT4
# [12] = target: Human immunodeficiency virus type 1 reverse transcriptase (Human immunodeficiency virus 1, UniProt Q72547); test: Inhibition of HIV1 reverse transcriptase assessed as inhibition of biotinylated dUTP incorporation after 1 hr by ELISA
# How it was run: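 Recombinant HIV-1 RT kit (colorimetric ELISA). Poly(A)·oligo(dT)₁₅ template/primer with DIG-dUTP, biotin-dUTP and dTTP, ±inhibitor, 1 h at 37 °C. Product captured on streptavidin plate (1 h, 37 °C), then anti-DIG-POD (1 h, 37 °C), ABTS developed at 25 °C, A405 read. IC₅₀ = concentration inhibiting biotin-dUTP incorporation by 50%.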
structure (smiles),measurement,setting,value
COc1cc(Oc2c(C)cccc2C)cc(Nc2ccc(C#N)cc2)n1,selectivity ratio,[1],< 1
same,CC50 at 120 h,[2],8.5 µM
same,selectivity ratio,[3],< 1
same,EC50,[4],> 8.5 µM
same,EC50,[5],> 8.8 µM
Cc1cccc(C)c1Oc1cc(Nc2ccc(C#N)cc2)[nH]c(=O)c1,selectivity ratio,[1],< 1
same,selectivity ratio,[6],< 1
same,CC50 at 120 h,[2],36 µM
same,selectivity ratio,[3],26
same,EC50,[4],1.4 µM
same,EC50,[7],> 36 µM
same,EC50,[5],> 36 µM
Cc1cc(C)c(Oc2cc(Nc3ccc(C#N)cc3)[nH]c(=O)c2Br)c(C)c1,selectivity ratio,[1],1
same,selectivity ratio,[6],1
same,CC50 at 120 h,[2],> 294 µM
same,selectivity ratio,[3],> 9
same,EC50,[4],32 µM
same,EC50,[7],> 294 µM
same,EC50,[5],> 294 µM
CC(C)Nc1cccnc1N1CCN(C(=O)c2cc3cc(NS(C)(=O)=O)ccc3[nH]2)CC1 [DELAVIRDINE],CC50 at 120 h,[2],> 36 µM
same,selectivity ratio,[3],> 40
same,EC50,[4],0.91 µM
same,EC50,[7],> 36 µM
Cc1cc(C)cc(Oc2cc(Nc3ccc(C#N)cc3)[nH]c(=O)c2Br)c1,selectivity ratio,[1],< 1
same,CC50 at 120 h,[2],19 µM
same,selectivity ratio,[3],< 1
same,EC50,[4],> 19 µM
same,EC50,[5],> 19 µM
COc1cc(Oc2c(C)cc(C)cc2C)cc(Nc2ccc(C)cc2)n1,selectivity ratio,[1],< 1
same,CC50 at 120 h,[2],35 µM
same,selectivity ratio,[3],< 1
same,EC50,[4],> 35 µM
same,EC50,[5],> 35 µM
Cc1cc(C)cc(Oc2cc(Nc3ccc(C#N)cc3)[nH]c(=O)c2Cl)c1,selectivity ratio,[1],< 1
same,CC50 at 120 h,[2],21 µM
same,selectivity ratio,[3],< 1
same,EC50,[4],> 21 µM
same,EC50,[5],> 21 µM
Cc1cc(/C=C/C#N)cc(C)c1Nc1ccnc(Nc2ccc(C#N)cc2)n1 [RILPIVIRINE],EC50,[8],0.0003 µM
Cc1ccc(Nc2cc(Oc3c(C)cc(C)cc3C)cc(=O)[nH]2)cc1,selectivity ratio,[1],< 1
same,selectivity ratio,[6],< 1
same,CC50 at 120 h,[2],37 µM
same,selectivity ratio,[3],26
same,EC50,[4],1.4 µM
same,EC50,[7],> 37 µM
same,EC50,[5],> 37 µM
Cc1cc(C)cc(Oc2c(CSCc3ccco3)c(C)[nH]c(=O)c2I)c1,EC50,[8],0.001 µM
same,EC50,[9],0.002 µM
same,EC50,[10],0.005 µM
same,EC50,[11],0.004 µM
Cc1cc(C)cc(Oc2cc(Nc3ccc(C#N)cc3)[nH]c(=O)c2I)c1,selectivity ratio,[1],< 1
same,CC50 at 120 h,[2],24 µM
same,selectivity ratio,[3],< 1
same,EC50,[4],> 24 µM
same,EC50,[5],> 24 µM
Cc1cccc(C)c1Oc1cc(Nc2ccc(C#N)cc2)[nH]c(=O)c1Cl,selectivity ratio,[1],< 1
same,selectivity ratio,[6],< 1
same,CC50 at 120 h,[2],29 µM
same,selectivity ratio,[3],12
same,EC50,[4],2.4 µM
same,EC50,[7],> 29 µM
same,EC50,[5],> 29 µM
Cc1cc(C)c(Oc2cc(Nc3ccc(C#N)cc3)[nH]c(=O)c2I)c(C)c1,selectivity ratio,[1],< 1
same,selectivity ratio,[6],< 1
same,CC50 at 120 h,[2],34 µM
same,selectivity ratio,[3],6
same,EC50,[4],5.6 µM
same,EC50,[7],> 34 µM
same,EC50,[5],> 34 µM
Cc1ccnc2c1NC(=O)c1cccnc1N2C1CC1 [NEVIRAPINE],CC50 at 120 h,[2],> 15 µM
COc1cc(Oc2c(C)cc(C)cc2C)cc(Nc2ccc([N+](=O)[O-])cc2)n1,selectivity ratio,[1],< 1
same,CC50 at 120 h,[2],7.2 µM
same,selectivity ratio,[3],< 1
same,EC50,[4],> 7.2 µM
same,EC50,[5],> 7.2 µM
Cc1cc(C)c(Oc2cc(Nc3ccc(C#N)cc3)[nH]c(=O)c2)c(C)c1,selectivity ratio,[1],< 1
same,selectivity ratio,[6],< 1
same,CC50 at 120 h,[2],32 µM
same,selectivity ratio,[3],87
same,EC50,[4],0.37 µM
same,EC50,[7],> 32 µM
same,IC50,[12],39 µM
same,EC50,[5],> 32 µM
COc1cc(Oc2cc(C)cc(C)c2)cc(Nc2ccc(C#N)cc2)n1,selectivity ratio,[1],< 1
same,CC50 at 120 h,[2],20 µM
same,selectivity ratio,[3],< 1
same,EC50,[4],> 20 µM
same,EC50,[5],> 20 µM
COc1cc(Oc2c(C)cc(C)cc2C)cc(Nc2ccc(C#N)cc2)n1,selectivity ratio,[1],< 1
same,selectivity ratio,[6],< 1
same,CC50 at 120 h,[2],29 µM
same,selectivity ratio,[3],35
same,EC50,[4],0.84 µM
same,EC50,[7],> 29 µM
same,EC50,[5],> 29 µM
Cc1cc(C)c(Oc2cc(Nc3ccc(C#N)cc3)[nH]c(=O)c2Cl)c(C)c1,selectivity ratio,[1],1
same,selectivity ratio,[6],1
same,CC50 at 120 h,[2],> 329 µM
same,selectivity ratio,[3],> 35
same,EC50,[4],9.3 µM
same,EC50,[7],> 329 µM
same,EC50,[5],> 329 µM
Cc1cccc(C)c1Oc1cc(Nc2ccc(C#N)cc2)[nH]c(=O)c1Br,selectivity ratio,[1],< 1
same,selectivity ratio,[6],< 1
same,CC50 at 120 h,[2],63 µM
same,selectivity ratio,[3],17
same,EC50,[4],3.6 µM
same,EC50,[7],> 63 µM
same,EC50,[5],> 63 µM
Cc1cc(C#N)cc(C)c1Oc1cc(Nc2ccc(C#N)cc2)[nH]c(=O)c1Br,selectivity ratio,[1],1
same,selectivity ratio,[6],1
same,CC50 at 120 h,[2],> 287 µM
same,selectivity ratio,[3],> 244
same,EC50,[4],1.2 µM
same,EC50,[7],> 287 µM
same,EC50,[5],> 287 µM
Cc1cc(C)c(Oc2cc(Nc3ccc([N+](=O)[O-])cc3)[nH]c(=O)c2)c(C)c1,selectivity ratio,[1],< 1
same,selectivity ratio,[6],< 1
same,CC50 at 120 h,[2],26 µM
same,selectivity ratio,[3],19
same,EC50,[4],1.4 µM
same,EC50,[7],> 26 µM
same,EC50,[5],> 26 µM
Cc1cc(C#N)cc(C)c1Oc1cc(Nc2ccc(C#N)cc2)[nH]c(=O)c1I,selectivity ratio,[1],1
same,selectivity ratio,[6],1
same,CC50 at 120 h,[2],> 259 µM
same,selectivity ratio,[3],> 89
same,EC50,[4],2.9 µM
same,EC50,[7],> 259 µM
same,EC50,[5],> 259 µM
Cc1cc(C#N)cc(C)c1Oc1nc(Nc2ccc(C#N)cc2)nc(N)c1Br [ETRAVIRINE],EC50,[8],0.0012 µM
same,EC50,[11],0.0043 µM
Cc1cc(C#N)cc(C)c1Oc1cc(Nc2ccc(C#N)cc2)[nH]c(=O)c1,selectivity ratio,[1],< 1
same,selectivity ratio,[6],< 1
same,CC50 at 120 h,[2],25 µM
same,selectivity ratio,[3],166
same,EC50,[4],0.15 µM
same,EC50,[7],> 25 µM
same,IC50,[12],5.2 µM
same,EC50,[5],> 25 µM
Cc1cccc(C)c1Oc1cc(Nc2ccc(C#N)cc2)[nH]c(=O)c1I,selectivity ratio,[1],< 1
same,selectivity ratio,[6],< 1
same,CC50 at 120 h,[2],28 µM
same,selectivity ratio,[3],16
same,EC50,[4],1.7 µM
same,EC50,[7],> 28 µM
same,EC50,[5],> 28 µM
COc1cc(Oc2c(C)cc(C#N)cc2C)cc(Nc2ccc(C#N)cc2)n1,selectivity ratio,[1],≤ 1
same,selectivity ratio,[6],1
same,CC50 at 120 h,[2],> 147 µM
same,selectivity ratio,[3],≥ 211
same,EC50,[4],0.7 µM
same,EC50,[7],> 147 µM
same,EC50,[5],> 147 µM
Cc1cc(C)cc(Oc2cc(Nc3ccc(C#N)cc3)[nH]c(=O)c2)c1,selectivity ratio,[1],< 1
same,CC50 at 120 h,[2],46 µM
same,selectivity ratio,[3],< 1
same,EC50,[4],> 46 µM
same,EC50,[5],> 46 µM
Cc1cc(C#N)cc(C)c1Oc1cc(Nc2ccc(C#N)cc2)[nH]c(=O)c1Cl,selectivity ratio,[1],1
same,selectivity ratio,[6],1
same,CC50 at 120 h,[2],> 319 µM
same,selectivity ratio,[3],> 44
same,EC50,[4],7.2 µM
same,EC50,[7],> 319 µM
same,EC50,[5],> 319 µM
